The text below walks through data of ChEMBL document CHEMBL3244304, “Correlation of biological activity and high-pressure liquid chromatographic retention index for a series of propranolol, barbiturate, and anthranilic acid analogues” (J Med Chem, 1979).

A word on the logP: it is the decadic logarithm of the partition coefficient of the neutral form, usually between octanol and water. Read a low logP as a more hydrophilic compound. Broadly, the logD is the decadic logarithm of the distribution of all forms, ionised or not, between an organic phase and buffer at a given pH. A higher logD goes with a more lipophilic compound.

Data set [1] can be described thus: Retention index of the compound by HPLC method. The data set is classed as physicochemical.
Data set [2] in a line: Octanol-water partition coefficient, log P of nonionized form of compound. It is filed as physicochemical.
The species entered for data set [3] is Oryctolagus cuniculus. In words: Hypnotic activity in rabbit. The data set is classed as functional. The method, boiled down: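 Rabbits; value expressed as negative log of the minimum effective dose (mol/kg).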
A short description of data set [4]: Inhibition of Arbacia egg cell division. The data set is classed as functional. The method in brief: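 Arbacia egg cell division; value expressed as negative log of the molar drug concentration needed to reduce cell division 50%.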
Data set [5] is described as follows: Octanol-buffer partition coefficient, log P of the compound at pH 8.0 by ultraviolet spectroscopy. The data set is classed as physicochemical. The method in brief:
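Drug distributed between an octanol phase and an aqueous buffer at pH 8.0, the same way as the pH 7.0 phosphate-buffer method. Drug in each phase quantified by ultraviolet spectroscopy, and the log of the octanol/buffer distribution ratio was reported.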

Consider `CCC1(CC)C(=O)NC(=O)N(C)C1=O` [METHARBITAL], for which the Retention_index in data set [1] was determined as 532. Also, the logP in data set [2] amounted to 1.21.

Regarding `CCCCC1(CC)C(=O)NC(=O)NC1=O` [BUTETHAL], in data set [1], the Retention_index amounted to 610. The compound further yielded a logP in data set [2] of 1.65. In data set [3], this compound came in with a pMED of 3.72. The compound also showed a pED50 in data set [4] of 2.4.

In the case of `CCC1(CC)C(=O)NC(=O)NC1=O` [BARBITAL], the Retention_index in data set [1] was found to be 423. This compound returned a logP in data set [2] of 0.65. Besides, the pMED in data set [3] is 3.09.

On to `O=C(O)c1ccccc1NS(=O)(=O)c1ccc(Br)cc1`, for which the Retention_index in data set [1] amounted to 678. Moreover, the logD in data set [5] worked out at 0.83.

`C=CCC1(C(C)C#CCC)C(=O)N=C(O)N(C)C1=O` (centres undefined) [METHOHEXITAL] yielded a Retention_index in data set [1] of 776. In data set [2], this compound came in with a logP of 2.19.

As to `O=C(O)c1ccccc1NS(=O)(=O)c1ccc(F)cc1`, the Retention_index in data set [1] turned out to be 565. The compound further yielded a logD in data set [5] of 0.03.

In data set [1], `CCCC(C)C1(CC)C(=O)NC(=O)NC1=O` (centres undefined) [PENTOBARBITAL] had a Retention_index of 686. Further, in data set [2], the logP worked out at 1.95.

Consider `CCC1(C2=CCCCC2)C(=O)NC(=O)NC1=O` [CYCLOBARBITAL], for which the Retention_index in data set [1] was 604. Further, in data set [2], the logP stood at 1.86.

For the compound `O=C(O)c1ccccc1NS(=O)(=O)c1ccc(Cl)cc1`, the Retention_index in data set [1] was 656. This compound yielded a logD in data set [5] of 0.54.

`CCCC(C)C1(CC)C(=O)NC(=S)NC1=O` (centres undefined) [THIOPENTAL] yielded a Retention_index in data set [1] of 732. In data set [2], this compound showed a logP of 3.

In the case of `C=CCC1(C(C)C)C(=O)NC(=O)NC1=O` [APROBARBITAL], in data set [1], the Retention_index worked out at 552. This compound yielded a logP in data set [2] of 1.15. In data set [3], this compound displayed a pMED of 3.6.

In data set [1], `CCC1(c2ccccc2)C(=O)NC(=O)NC1=O` [PHENOBARBITAL] showed a Retention_index of 523.

`CN1C(=O)NC(=O)C(C)(C2=CCCCC2)C1=O` (centres undefined) [HEXOBARBITAL] registered a Retention_index in data set [1] of 648. In data set [2], this compound displayed a logP of 1.92.

In the case of `Cc1ccc(S(=O)(=O)Nc2ccccc2C(=O)O)cc1`, in data set [1], the Retention_index was found to be 606. Moreover, the logD in data set [5] is 0.05.

On to `C=CCC1(C(C)CCC)C(=O)NC(=O)NC1=O` (centres undefined) [SECOBARBITAL], for which the Retention_index in data set [1] was determined as 728. The same compound yielded a logP in data set [2] of 2.15. Further, the pMED in data set [3] amounted to 4.2.

For the compound `O=C(O)c1ccccc1NS(=O)(=O)c1ccccc1`, the Retention_index in data set [1] amounted to 530. The logD in data set [5] was -0.46.

For the compound `CCC1(CCC(C)C)C(=O)NC(=O)NC1=O` [AMOBARBITAL], the Retention_index in data set [1] was found to be 681. Moreover, the logP in data set [2] was 1.95.

Take `O=C(O)c1ccccc1NS(=O)(=O)c1ccc([N+](=O)[O-])cc1`: in data set [1], the Retention_index was determined as 586. This compound showed a logD in data set [5] of -0.03.

`O=C1CC(=O)NC(=O)N1` [BARBITURIC ACID]: in data set [1], the Retention_index came out at 53. In data set [2], this compound returned a lipophilicity (logP) of -1.35.

In data set [1], `C=CCC1(C(C)CCC)C(=O)N=C(S)NC1=O` (centres undefined) [THIAMYLAL] yielded a Retention_index of 760. In data set [2], the logP stood at 3.2.

Take `CCC(C)C1(CC)C(=O)NC(=O)NC1=O` (centres undefined) [BUTABARBITAL]: in data set [1], the Retention_index was 600. Besides, the logP in data set [2] turned out to be 1.45. The pMED in data set [3] amounted to 3.63.

For the compound `C=CCC1(CC(C)C)C(=O)NC(=O)NC1=O` [BUTALBITAL], the Retention_index in data set [1] is on record as 616. In addition, the logP in data set [2] is 1.45.
